Published values of several laboratories.
Protocols differ between the studies behind these lines.
Target: Tyrosine-protein kinase Fer (FER, Homo sapiens, UniProt P16591)

| SMILES | observed | technique | concentration | remaining binding [%] |
| --- | --- | --- | --- | --- |
| CCC(=O)N[C@H]1CC[C@@H](C(=O)N(C)c2ccc(-c3nc4ccccc4o3)cc2)C1 | cell-free assay | competition with immobilised ligand | 1 µM | 90 |
| O=C(c1ccc(Nc2ncc(Cl)c(-c3cc4ccccc4s3)n2)cc1)N1CCC(N2CCCC2)CC1 | binding | competition with immobilised ligand | 1 µM | 76 |
| O=C(NC[C@@H]1[C@H]2CN(C(=O)OCc3cc(C(F)(F)F)cc(C(F)(F)F)c3)C[C@@H]12)c1ccc2[nH]nnc2c1 | cell-free assay | competition with immobilised ligand | 1 µM | 97 |
| C=CC(=O)N1CCC(C(=O)NCC(=O)N2CCN(c3nc(-c4cnc(N)nc4C(F)F)nc(N4CCOCC4)n3)CC2)CC1 | binding | competition with immobilised ligand | 1 µM | 87 |
| CN(C)c1nccc(-c2cnn3ncccc23)n1 | binding | – | 1 µM | 97 |
| Cc1cnc(Nc2ccc(C(=O)N3CCC(N4CCCC4)CC3)cc2)nc1-c1cc2ccccc2s1 | binding | competition with immobilised ligand | 1 µM | 84 |
| C[C@H]1CCN(c2nccc(-c3cnn4ncccc34)n2)C1 | binding | – | 1 µM | 93 |
| CS(=O)(=O)c1cc(C2(NC(=O)c3cncc4c3cnn4-c3ccc(F)cc3)CC2)ccn1 | cell-free assay | competition with immobilised ligand | 1 µM | 100 |
| CN(CCCC(F)(F)F)c1nccc(-c2cnn3ncccc23)n1 | binding | – | 1 µM | 65 |
| FC(F)(F)Oc1cccc(-c2cnc3ccc(-c4ccncc4)nn23)c1 | cell-free assay | competition with immobilised ligand | 5 µM | 90 |
| c1cncc(-c2cccc(Nc3nccc(NC4CCCCC4)n3)c2)c1 | binding | competition with immobilised ligand | 10 µM | 83 |
| CS(=O)(=O)N1CCCC(NC(=O)[C@H](CCC2CCCCC2)NC(=O)c2ccc(CNC(=O)c3cnc4ccccn34)cc2)C1 (stereo partly drawn) | cell-free assay | competition with immobilised ligand | 0.1 µM | 99 |
| O=C(NCCCN1CCOCC1)c1ccc(Nc2ncc(Cl)c(-c3ccc(Cl)s3)n2)cc1 | binding | competition with immobilised ligand | 1 µM | 86 |
| F[C@@H]1CCN(c2nccc(-c3cnn4ncccc34)n2)C1 | binding | – | 1 µM | 81 |
| CO[C@H]1CC[C@H](CNc2ccc(S(=O)(=O)NC(=O)c3ccc(N4CCN(CC5=C(c6ccc(Cl)cc6)CC(C)(C)CC5)CC4)cc3Oc3cnc4[nH]ccc4c3)cc2[N+](=O)[O-])CC1 | cell-free assay | competition with immobilised ligand | 1 µM | 67 |
| CC1CCCN1c1nccc(-c2cnn3ncccc23)n1 (stereo not drawn) | binding | – | 1 µM | 100 |
| COc1cnc(Nc2cccc(S(N)(=O)=O)c2)nc1N1CCN(c2ccccc2)CC1 | binding | competition with immobilised ligand | 1 µM | 100 |
| CCN1CCN(Cc2ccc(C(=O)Nc3ccc(C)c(Oc4ccc5c(c4)CC(=O)N5)c3)cc2C(F)(F)F)CC1 | binding | competition with immobilised ligand | 1 µM | 100 |
| COc1ccc2cc(OCC3(C(=O)O)CN(C(=O)c4ccc(F)cc4)C3)ccc2c1 | cell-free assay | competition with immobilised ligand | 1 µM | 74 |
| COc1ccnn2ncc(-c3ccnc(N(C)C)n3)c12 | binding | – | 1 µM | 100 |
| O=C(Nc1c[nH]nc1C(=O)NC1CCNCC1)c1cc(F)cc(F)c1 | binding | competition with immobilised ligand | 1 µM | 100 |
